Reference: ChEMBL document CHEMBL1151846, “Cytotoxic constituents of chinese propolis” (J Nat Prod, 2009)
pIC50: −log10 of the molar value.

System: HeLa
Test: Cytotoxicity against human HeLa cells by MTT assay
Type: functional, cell-based
Summary of the method: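 HeLa human cervical cancer cells were tested by MTT viability assay, following a previously published protocol. Doxorubicin was run as the reference cytotoxic control. Values are reported as IC50 in µM.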

Row | SMILES | pIC50
1 | COc1cc(O)cc2c1C(=O)C(O)C(c1ccccc1)O2 (configuration not stated) | ≤ 5.00
2 | COc1cc(O)c(C(=O)/C=C/c2ccccc2)c2c1C[C@H](O)[C@@H](c1cc(O)cc(O)c1)O2 | 5.14
3 | COc1cc(C2Oc3c(c(OC)cc(O)c3C(=O)/C=C/c3ccccc3)CC2O)ccc1O (configuration not stated) | 5.19
4 | COc1cc(O)c(C(=O)/C=C/c2ccccc2)c2c1C[C@@H](O)[C@H](c1cc(O)cc(O)c1)O2 | 5.15
5 | O=c1cc(-c2ccc(O)cc2)oc2cc(O)cc(O)c12 [APIGENIN] | ≤ 5.00
6 | O=c1cc(-c2ccccc2)oc2cc(O)cc(O)c12 [CHRYSIN] | ≤ 5.00
7 | O=c1c(O)c(-c2ccccc2)oc2cc(O)cc(O)c12 [GALANGIN] | ≤ 5.00
8 | COc1ccc(/C=C/C(=O)O)cc1O [ISOFERULIC ACID] | ≤ 5.00
9 | COc1cc(-c2oc3cc(O)cc(O)c3c(=O)c2O)ccc1O [ISORHAMNETIN] | ≤ 5.00
10 | O=C1C[C@@H](c2ccccc2)Oc2cc(O)cc(O)c21 [PINOCEMBRIN] | ≤ 5.00
11 | O=c1c(O)c(-c2ccc(O)c(O)c2)oc2cc(O)cc(O)c12 [QUERCETIN] | ≤ 5.00
12 | COc1cc(O)c2c(=O)c(O)c(-c3ccc(O)c(O)c3)oc2c1 [RHAMNETIN] | 5.11
